Measurements published in ChEMBL document CHEMBL5030505, “Assessment of NR4A Ligands That Directly Bind and Modulate the Orphan Nuclear Receptor Nurr1” (J Med Chem, 2020).
The source made the active and inactive calls. No cut-off for these calls is given here.

What was measured:
Type in all cases: cell-based
PC-12 = test: Cytotoxicity against rat PC-12 cells assessed as reduction in cell viability at 5 to 100 uM incubated for 18 hrs by Cell titer-glo assay; conditions: pc-12, 18 h, dose 5-100 µM
In short: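 Cells seeded at 1.5 million per 10-cm dish. Next day they were replated at 10,000 cells/well and rested 4 h. Ligand or vehicle (water, ethanol or DMSO, by ligand) was added in dose-response format in quadruplicate. After 18 h, viability was read by CellTiter-Glo luminescence. Data are mean ± s.e.m., generally representative of 2 independent experiments. One-way ANOVA versus vehicle.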

[1] = target: Nuclear receptor subfamily 4 group A member 2 (Homo sapiens) (UniProt P43354); test: Modulation of full length human Nurr1 expressed in PC12 cells co-transfected with RXRalpha and luciferase reporter plasmid harboring NurRE response element assessed as decrease in luciferase activity at 1.56 to 6.25 uM incubated for 18 by luciferase reporter gene assay; conditions: PC-12, filed as modulator, dose 1.56-6.25 µM, time 18.0 hrs
Chain of Nuclear receptor subfamily 4 group A member 2 (Homo sapiens) (P43354 whole entry): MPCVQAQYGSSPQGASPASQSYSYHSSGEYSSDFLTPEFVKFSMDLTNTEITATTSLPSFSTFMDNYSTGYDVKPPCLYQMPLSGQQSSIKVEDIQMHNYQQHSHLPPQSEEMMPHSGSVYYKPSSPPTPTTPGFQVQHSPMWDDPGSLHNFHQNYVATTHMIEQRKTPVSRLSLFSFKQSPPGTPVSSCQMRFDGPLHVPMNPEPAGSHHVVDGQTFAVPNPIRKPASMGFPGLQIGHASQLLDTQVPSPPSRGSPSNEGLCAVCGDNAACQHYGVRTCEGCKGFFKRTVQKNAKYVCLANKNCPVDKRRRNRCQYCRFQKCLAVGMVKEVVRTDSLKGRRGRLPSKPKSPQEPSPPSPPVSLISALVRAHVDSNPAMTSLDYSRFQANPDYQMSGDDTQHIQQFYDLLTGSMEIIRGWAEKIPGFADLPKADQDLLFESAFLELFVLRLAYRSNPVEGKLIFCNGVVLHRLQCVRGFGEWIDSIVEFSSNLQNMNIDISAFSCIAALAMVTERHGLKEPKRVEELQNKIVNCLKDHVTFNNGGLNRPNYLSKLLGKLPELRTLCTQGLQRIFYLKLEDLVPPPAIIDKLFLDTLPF

[2] = target: Nuclear receptor subfamily 4 group A member 2 (Homo sapiens) (UniProt P43354); test: Modulation of full length human Nurr1 expressed in PC12 cells co-transfected with RXRalpha and luciferase reporter plasmid harboring NBRE response element assessed as increase in luciferase activity at 1.56 to 6.25 uM incubated for 18 by luciferase reporter gene assay; conditions: PC-12, filed as modulator, dose 1.56-6.25 µM, time 18.0 hrs
[3] = target: Nuclear receptor subfamily 4 group A member 2 (Homo sapiens) (UniProt P43354); test: Modulation of full length human Nurr1 expressed in HEK293T cells co-transfected with RXRalpha and luciferase reporter plasmid harboring NBRE response element assessed as increase in luciferase activity at 1.56 to 6.25 uM incubated for 18 by luciferase reporter gene assay; conditions: filed as modulator, dose 1.56-6.25 µM, time 18.0 hrs

Row | Structure (SMILES) | Activity (PC-12) | Activity [1] | Activity [2] | Activity [3]
1 | CCCCCCCC(=O)c1c(O)cc(O)cc1CC(=O)OCC [CYTOSPORONE B] | Toxic | – | – | –
2 | CC1=C(O)C(=O)C=C2C1=CC=C1[C@@]2(C)CC[C@@]2(C)[C@@H]3C[C@](C)(C(=O)O)CC[C@]3(C)CC[C@]12C [CELASTROL] | – | Active | Active | Active
